An excerpt weighted towards active compounds, which were near 2.9% of everything screened.
PAX8 inh HTS: inhibitors of PAX8-driven TPO luciferase reporter, primary screen, RMG-I cells, single concentration. SteadyGlo, 24 h. inhibition, % at 12.6 µM. actives 1.2% (n = 360,000);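 active means mean replicate inhibition at least 60% with every replicate also reaching 60%; inconclusive means only one of the two criteria is met; inactive means mean below 60% and not all replicates reaching 60%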;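 further: luciferase light reporting Pax8 driven TPO promoter activity; plate controls were median of neutral control wells for no effect and mitoxantrone controls for full effect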
Env fusion inh: inhibitors of HIV-1 Env-driven cell-cell fusion, primary screen, HeLa-JRFL effector, CEM21 target cells, luciferase; inhibition, % at 12.3 µM; actives 1.1% (n = 360,000);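 active means mean replicate inhibition score of at least 50 and every replicate individually at or above 50; inconclusive means only one of the two criteria met; inactive means mean below 50 and not all replicates reaching 50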;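 further: 0% = plate neutral controls and 100% = maraviroc near 300 nM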
CDK5 p35 inh: inhibitors of human CDK5/p35 kinase, primary screen, biochemical, single concentration; Cyclin-dependent kinase 5 (Homo sapiens) + Cyclin-dependent kinase 5 activator 1 (Homo …; Recombinant CDK5/p35, ADP-Glo luminescence, 60 min; inhibition, % at 10 µM; actives 0.01% (n = 330,000);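 active means highest replicate inhibition of at least 50% and at least 75% of replicates reaching 50%; inconclusive means only one of the two criteria met; inactive means both criteria failed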;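 further: plate controls were DMSO neutral control for no effect and GW8510 at 10 µM for full effect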
Target sequence (Q00535 whole entry, looked up): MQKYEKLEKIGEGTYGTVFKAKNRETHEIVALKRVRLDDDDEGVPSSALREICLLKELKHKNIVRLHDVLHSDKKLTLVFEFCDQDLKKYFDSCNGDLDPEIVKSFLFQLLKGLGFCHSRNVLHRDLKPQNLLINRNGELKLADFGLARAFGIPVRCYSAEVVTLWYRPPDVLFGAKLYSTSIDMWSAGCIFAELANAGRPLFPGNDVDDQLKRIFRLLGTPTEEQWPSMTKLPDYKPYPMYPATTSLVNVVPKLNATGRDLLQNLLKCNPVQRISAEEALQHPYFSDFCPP
Target sequence (Q15078 whole entry, looked up): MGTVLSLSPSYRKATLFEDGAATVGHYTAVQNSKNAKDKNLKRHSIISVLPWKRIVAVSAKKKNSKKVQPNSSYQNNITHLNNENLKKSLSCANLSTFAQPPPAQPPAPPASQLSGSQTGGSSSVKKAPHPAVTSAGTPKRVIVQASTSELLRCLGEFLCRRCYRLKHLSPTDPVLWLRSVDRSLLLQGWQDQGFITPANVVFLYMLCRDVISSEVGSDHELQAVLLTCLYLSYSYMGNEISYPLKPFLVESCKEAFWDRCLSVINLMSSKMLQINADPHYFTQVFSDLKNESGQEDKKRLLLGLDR
Cneo AK release: Cryptococcus neoformans cell lysis inducers, primary screen, AK release luminescence, single concentration; actives 0.2% (n = 360,000); lysis activity, % at 15 µM; AID 651654, 2012; C. neoformans lysis, adenylate kinase release luminescence, 4 h; normalised: neutral wells 0, clomiphene wells 100;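 active means mean lysis activity across replicates of at least 80%, whatever share of replicates individually reach that level; inactive means mean lysis activity below 80%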
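Material – Cryptococcus neoformans yeast cells · Quantity – 5 × 10^6 yeast cells/mL · Buffer or medium – YPD medium · Compound – single dose · Timing – 4 h static compound exposure, 37 °C, read 1 h post-reagent · Signal – adenylate kinase release luminescence · Read-out basis – lysis from increased AK signal · Benchmarks – Clomiphene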
dFosB act: activators of delta FosB homodimer, primary screen, biochemical, fluorescence polarization, TAMRA-CDK5 oligo, single point. actives 0.99% (n = 340,000). activation, % at 25 µM. Protein FosB (Mus musculus), P13346. purified delta FosB; percent of positive-control signal above neutral wells. AID 493131, 2011;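 active means mean activation above about 17%, with every replicate also reaching it, limit read from the data, passing the limit was not always enough; inconclusive means only one of the two conditions met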
INS-1E GSIS act: GLuc luminescence reporter in INS-1E cells, primary screen for activators of glucose-dependent secretion of insulin. INS-1E GLuc reporter insulin secretion, 2-3 h. activation, % at 16.6 µM. AID 743287, 2014. actives 0.61% (n = 370,000);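 active means lowest replicate activation of at least 40%, so every replicate reaches that level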;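 further: 0% = median of neutral control wells and 100% = median of IBMX positive control wells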
Active calls of the source: *; [ ] = another dose, or the depositor's remark.

For C[C@@H]1CN([C@H](C)CO)S(=O)(=O)c2ccc(C#Cc3ccccc3F)cc2O[C@@H]1CN(C)CC1CCOCC1 the results were PAX8 inh HTS 37, Env fusion inh -6[16.7 µM], Cneo AK release 1 and INS-1E GSIS act -5.
Screening C[C@H](CO)N1C[C@H](C)[C@H](CN(C)Cc2cccnc2)OCc2ccccc2-c2c(n(C)c3ccccc23)C1=O returned PAX8 inh HTS 9, Env fusion inh 59*[16.7 µM], Cneo AK release 1 and INS-1E GSIS act 31.
`O=S(=O)(NCC[C@H]1CC[C@H](NS(=O)(=O)c2ccccc2Cl)[C@H](CO)O1)c1ccc(Cl)cc1` gave PAX8 inh HTS 9, Env fusion inh 58*[16.7 µM], Cneo AK release 7 and INS-1E GSIS act -10.
Screening O=C(C[C@@H]1CC[C@@H]2[C@H](COC[C@H](O)CN2Cc2nccs2)O1)NCc1ccc(Cl)cc1 returned PAX8 inh HTS -12, Cneo AK release 3 and INS-1E GSIS act -2.
`C[C@H]1CN([C@@H](C)CO)C(=O)Cc2cc(NC(=O)Nc3ccc(F)cc3)ccc2O[C@H]1CN(C)S(=O)(=O)c1ccc(Cl)cc1` gave PAX8 inh HTS 57, Env fusion inh -168[16.7 µM], Cneo AK release 4 and INS-1E GSIS act -19.
`CCC(=O)N(CC(C)C)C[C@H]1[C@H](c2ccccc2)[C@@H](CO)N1C(=O)C1CCC1` gave PAX8 inh HTS -2, Cneo AK release -3 and INS-1E GSIS act -5.
For C[C@H](CO)N1C[C@H](C)[C@H](CN(C)C(=O)Nc2ccccc2F)Oc2ncc(-c3ccccc3)cc2C1=O the results were Env fusion inh -19[16.7 µM], Cneo AK release 1 and INS-1E GSIS act -10.
`O=C1N(Cc2ccccc2)Cc2ccccc2[C@H]2OC(c3ccc(OCCCO)cc3)=N[C@@]12Cc1ccccc1` gave Env fusion inh 29[16.7 µM] and Cneo AK release 0.
Screening c1cc2c3c(cccc3c1)NC1(CCCCCC1)N2 returned Env fusion inh -17, CDK5 p35 inh 0, Cneo AK release -1 and dFosB act 23*.
Screening Cc1cccc2c1-c1sc(C(=O)Nc3ccccc3N3CCN(C)CC3)cc1CO2 returned PAX8 inh HTS -46, Env fusion inh 3, CDK5 p35 inh 0, Cneo AK release 6, dFosB act 26* and INS-1E GSIS act 3.
`O=C(C[C@@H]1C=C[C@@H](NC(=O)c2ccccc2)[C@@H](CO)O1)NCc1ccc(Oc2ccccc2)cc1` gave PAX8 inh HTS 23, Env fusion inh inconclusive, Cneo AK release 7 and INS-1E GSIS act -4.
`CNC(=O)C[C@@H]1CC[C@@H]2[C@H](COc3ccc(NC(=O)c4ccc(F)cc4)cc3C(=O)N2C)O1` gave PAX8 inh HTS -3, Env fusion inh -1[16.7 µM] and INS-1E GSIS act -4.
Cc1ccc(S(=O)(=O)N(C)C[C@H]2Oc3c(NC(=O)Nc4ccc(F)cc4)cccc3C(=O)N([C@@H](C)CO)C[C@H]2C)cc1 was read as PAX8 inh HTS 78*, Env fusion inh 25[16.7 µM], Cneo AK release 0 and INS-1E GSIS act -30.
Screening O=C(C[C@@H]1C=C[C@@H](NC(=O)c2ccccc2)[C@H](CO)O1)NCc1ccc(Oc2ccccc2)cc1 returned PAX8 inh HTS 18, Env fusion inh 57*[16.7 µM], Cneo AK release 1 and INS-1E GSIS act 10.
C[C@H]1CN([C@@H](C)CO)C(=O)c2c(c3ccccc3n2C)-c2ccccc2CO[C@@H]1CN(C)S(=O)(=O)c1ccsc1 was read as PAX8 inh HTS 92*, Env fusion inh 39[16.7 µM], Cneo AK release 0 and INS-1E GSIS act 8.
Cc1ccc(NC(=O)c2ccc(S(=O)(=O)N(C)c3ccccc3)cc2)cc1S(=O)(=O)N1CCOCC1 was read as PAX8 inh HTS 65*, CDK5 p35 inh -1, Cneo AK release 0, dFosB act -16 and INS-1E GSIS act -18.
`C[C@H]1CN([C@@H](C)CO)C(=O)Cc2cc(NS(=O)(=O)c3ccccc3)ccc2O[C@@H]1CN(C)S(=O)(=O)c1ccccc1` gave PAX8 inh HTS -22, Env fusion inh 11[16.7 µM], Cneo AK release 1 and INS-1E GSIS act 9.
NC(=O)[C@H]1CC2(CC(c3cccc(NC(=O)CC(c4ccccc4)c4ccccc4)c3)=NO2)CN1C(=O)C(c1ccccc1)c1ccccc1 (stereo not given in full) was read as PAX8 inh HTS 69*, Env fusion inh -35, CDK5 p35 inh 1, Cneo AK release 0, dFosB act -14 and INS-1E GSIS act 31.
`COc1ccc(S(=O)(=O)N[C@@H]2C=C[C@@H](CC(=O)N3CCC(Cc4ccccc4)CC3)O[C@@H]2CO)cc1` gave INS-1E GSIS act -15.
`COC(=O)C1=C(C)N(Cc2cccc(C(F)(F)F)c2)C(=NCc2ccc(OC)cc2)NC1c1ccc(F)cc1` (stereo not given) gave PAX8 inh HTS 42, Env fusion inh 2 and INS-1E GSIS act 285*.
Screening C[C@@H]1CCCCO[C@@H](CN(C)C(=O)Nc2ccc(C(F)(F)F)cc2)[C@@H](C)CN([C@H](C)CO)C(=O)c2cc(NS(=O)(=O)c3cccs3)ccc2O1 returned Env fusion inh -60[16.7 µM] and INS-1E GSIS act 16.
C[C@@H]1CCCCO[C@@H](CN(C)Cc2ccc(C(F)(F)F)cc2)[C@H](C)CN([C@H](C)CO)C(=O)c2cc(NC(=O)Nc3ccccc3)ccc2O1 was read as PAX8 inh HTS 78*, Env fusion inh inconclusive, Cneo AK release 3 and INS-1E GSIS act -29.
For Cc1ccc2c(c1)[C@H]1[C@H](CO2)[C@H](c2ccccc2)[C@]2(C)C(=O)N(Cc3ccco3)CC(=O)N12 the results were PAX8 inh HTS 0, Env fusion inh 17, CDK5 p35 inh 2, Cneo AK release 5, dFosB act -7 and INS-1E GSIS act -15.
O=C(N/N=C\c1ccc([N+](=O)[O-])s1)c1cncc(Br)c1 was read as PAX8 inh HTS 86*, Env fusion inh 104*, CDK5 p35 inh -1, Cneo AK release 1, dFosB act -3 and INS-1E GSIS act 9.
Screening C[C@@H]1CCCCO[C@@H](CN(C)S(=O)(=O)c2ccc(F)cc2)[C@@H](C)CN([C@H](C)CO)C(=O)c2cc(NS(=O)(=O)c3ccc(Cl)cc3)ccc2O1 returned PAX8 inh HTS 33, Env fusion inh -26[16.7 µM], Cneo AK release -6 and INS-1E GSIS act -9.

Screening results deposited in PubChem BioAssay by Broad Institute.
